This note sets out measurements from ChEMBL document CHEMBL2093137, “WHO-TDR NTD Screening”.

Data set [1] is described as follows: WHO-TDR: Cytotoxicity. Format: toxicity, cell-based. The note with it: human, MRC5 cells.
A further data set relates to Plasmodium falciparum K1. The data set can be described thus: WHO-TDR: Malaria. Particulars: Erythrocyte. The class given is functional, organism-based, Homo sapiens. The method in brief: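 Antiplasmodial potency, expressed as IC50, was measured in a whole-organism assay on intra-erythrocytic Plasmodium falciparum K1 in human red blood cells. The screened library held 10,000 diverse compounds from Life Chemicals.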

The subject of a further data set is Trypanosoma cruzi. The data set can be described thus: WHO-TDR: Chagas disease. The class given is functional, organism-based, Homo sapiens. Particulars: MRC5. The method in brief:
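A diverse library of 10,000 compounds from Life Chemicals, filtered for drug-likeness and reactive groups, was screened against intracellular amastigotes of Trypanosoma cruzi Tulahuen CL2 beta-galactosidase strain. The parasites were grown in MRC-5SV2 human lung fibroblast host cells, and a reference drug served as positive control under previously published standard procedures. Antiparasitic potency is given as IC50.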

Data set [2] has as its system Trypanosoma brucei brucei. The data set can be described thus: WHO-TDR: Human African Trypanosomiasis (HAT). Format: functional, organism-based. The note with it: Squib-427. The method in brief:
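Antiparasitic potency is reported as IC50. The screen covered 10,000 compounds from a diverse Life Chemicals library, filtered for drug-likeness and reactive groups, tested on whole bloodstream-form Trypanosoma brucei of the Squib 427 strain.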

The next data set relates to Leishmania infantum. The experiment in a line: WHO-TDR: Leishmaniasis. The class given is functional, organism-based, Mus musculus. The note with it: Macrophage. The method in brief: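 Antiparasitic potency, reported as IC50, was measured against intracellular Leishmania infantum amastigotes. The parasite strain was MHOM/MA(BE)/67, and murine peritoneal macrophages served as host cells for the screen of a 10,000-compound diverse library from Life Chemicals.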

The test system of another data set is Schistosoma mansoni. The experiment in a line: WHO-TDR: Schistosomiasis. Format: functional. Further details: concentration or dose not given beside the values. The method in brief: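 Larval and/or adult Schistosoma mansoni (Puerto Rican strain) were tested whole against 10,000 diverse compounds from Life Chemicals. The procedure was a previously published standard one, using a reference drug as positive control. Results are expressed as percent inhibition and IC50.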

A further data set has as its system Onchocerca ochengi. The data set can be described thus: WHO-TDR: Onchocerciasis. The class given is functional. Further details: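 at 12.5 µM on microfilariae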. The essentials: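 Onchocerca ochengi or Onchocerca lienalis, animal pathogens used as surrogates for the human parasite, were screened as whole microfilariae against a 10,000-compound diverse library from Life Chemicals. The reported measures of activity are percent inhibition and IC50.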

Another data set has as its system Brugia malayi. The data set can be described thus: WHO-TDR: Lymphatic Filariasis. Format: functional. Further details: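 tested at 10 µM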. The method in brief:
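Percent inhibition and IC50 describe activity against Brugia malayi microfilariae in a whole-organism screen. The screen used previously published standard procedures with reference drugs as positive controls. Compounds came from a diverse Life Chemicals library of 10,000, filtered for drug-likeness and reactive groups.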

Converted amounts (≈) assume the structure as drawn.

Turning to `COc1cccc(NC(=O)NCCNc2ccc(Nc3cccc(C)n3)nn2)c1`, the concentration for half-maximal inhibition (IC50) was more than 11.8 mg/L in data set [1]; 4.98 mg/L (≈ 12.6 µM) with Plasmodium falciparum K1; more than 11.8 mg/L in the data set on Trypanosoma cruzi; 4.13 mg/L (≈ 10.5 µM) in data set [2]; more than 11.8 mg/L in the data set on Leishmania infantum. Also, the “% Inhibition” value is 0% with Schistosoma mansoni, 100% with Onchocerca ochengi and 0% in the data set on Brugia malayi.
As for `O=C(Nc1nnc(CCSc2ccccc2)o1)c1ccc(Cl)cc1`, the IC50 in data set [1] was 3.41 mg/L (≈ 9.49 µM); with Plasmodium falciparum K1, more than 10.8 mg/L; in the data set with Trypanosoma cruzi, 3.77 mg/L (≈ 10.5 µM); in data set [2], 3.49 mg/L (≈ 9.71 µM); in the data set on Leishmania infantum, 3.49 mg/L (≈ 9.71 µM). In addition, the results for the “% Inhibition” value with Schistosoma mansoni, in the data set on Onchocerca ochengi and with Brugia malayi were 0%, 100% and 0%, respectively.
Regarding `NC(=O)Cc1csc(SCC(=O)c2ccccc2)n1`, the IC50 in data set [1] was more than 8.77 mg/L; with Plasmodium falciparum K1, more than 8.77 mg/L; with Trypanosoma cruzi, more than 8.77 mg/L; in data set [2], more than 8.77 mg/L; in the data set with Leishmania infantum, 0.284 mg/L (≈ 0.971 µM). Besides, the entries for the “% Inhibition” value with Schistosoma mansoni, in the data set with Onchocerca ochengi and in the data set on Brugia malayi were 16.7%, 0% and 0%, respectively.
With `O=C(c1ccccc1)N1CCN(c2ccc(Nc3ccccn3)nn2)CC1`, the half-maximal inhibitory concentration (IC50) in data set [1] is more than 10.8 mg/L; in the data set on Plasmodium falciparum K1 it was more than 10.8 mg/L; with Trypanosoma cruzi it was more than 10.8 mg/L; in data set [2], more than 10.8 mg/L; in the data set with Leishmania infantum, 0.35 mg/L (≈ 0.971 µM). Besides, the “% Inhibition” value with Schistosoma mansoni, in the data set with Onchocerca ochengi and in the data set on Brugia malayi was 0% each time.
Consider `COc1cccc(-c2cc(CC(=O)NCc3c(F)cccc3F)no2)c1`, for which the IC50 in data set [1] is more than 10.8 mg/L; in the data set on Plasmodium falciparum K1, more than 10.8 mg/L; in the data set with Trypanosoma cruzi, more than 10.8 mg/L; in data set [2] it was more than 10.8 mg/L; in the data set with Leishmania infantum it was 3.48 mg/L (≈ 9.71 µM). In addition, the “% Inhibition” value worked out at 0% in the data set with Schistosoma mansoni, 100% in the data set on Onchocerca ochengi and 0% with Brugia malayi.
In the case of `Cc1cc(-c2nnc(NC(=O)CSc3ccc(F)cc3)o2)nn1C`, the IC50 was more than 10.4 mg/L in data set [1]; more than 10.4 mg/L in the data set with Plasmodium falciparum K1; more than 10.4 mg/L with Trypanosoma cruzi; more than 10.4 mg/L in data set [2]; 0.337 mg/L (≈ 0.97 µM) in the data set with Leishmania infantum. Besides, the “% Inhibition” value in the data set with Schistosoma mansoni turned out to be 0%; in the data set with Onchocerca ochengi, 0%; in the data set with Brugia malayi, 33.33%.
`CSc1cccc(C(=O)N(Cc2cccnc2)c2nc3ccc(S(C)(=O)=O)cc3s2)c1`: the IC50 in data set [1] is more than 14.1 mg/L; with Plasmodium falciparum K1 it was 8.28 mg/L (≈ 17.6 µM); in the data set on Trypanosoma cruzi, 0.383 mg/L (≈ 0.816 µM); in data set [2] it was more than 14.1 mg/L; in the data set with Leishmania infantum, more than 14.1 mg/L. The “% Inhibition” value in the data set with Schistosoma mansoni, in the data set with Onchocerca ochengi and in the data set with Brugia malayi was 0% each time.
On to `O=C(CSc1ccc(F)cc1)N(CCCn1ccnc1)c1nc2c(F)cccc2s1`, for which the IC50 in data set [1] was more than 14.4 mg/L; in the data set with Plasmodium falciparum K1 it was 2.13 mg/L (≈ 4.8 µM); in the data set with Trypanosoma cruzi, 5.11 mg/L (≈ 11.5 µM); in data set [2], 4.62 mg/L (≈ 10.4 µM); in the data set on Leishmania infantum, more than 14.4 mg/L. For the same compound, the entries for the “% Inhibition” value in the data set on Schistosoma mansoni, with Onchocerca ochengi and in the data set on Brugia malayi were 0%, 100% and 0%, respectively.
As for `O=C(NCCOc1ccc(-c2ccc(F)cc2)nn1)c1cccc(C(F)(F)F)c1`, the concentration for half-maximal inhibition (IC50) (in data set [1]; with Plasmodium falciparum K1; in the data set with Trypanosoma cruzi; in data set [2]; in the data set on Leishmania infantum) was more than 12.2 mg/L in each case. The “% Inhibition” value with Schistosoma mansoni turned out to be 0%; in the data set on Onchocerca ochengi, 100%; in the data set with Brugia malayi, 25%.
With `CC1CC(C)CN(S(=O)(=O)CCCOc2ccc3c(c2)OCO3)C1` (stereo not given), the IC50 was 4.25 mg/L (≈ 11.9 µM) in data set [1]; more than 10.7 mg/L in the data set with Plasmodium falciparum K1; more than 10.7 mg/L in the data set with Trypanosoma cruzi; more than 10.7 mg/L in data set [2]; more than 10.7 mg/L in the data set with Leishmania infantum. Further, the results for the “% Inhibition” value with Schistosoma mansoni, with Onchocerca ochengi and in the data set on Brugia malayi were 100%, 0% and 20%, respectively.

Usually IC50 stands for the concentration that inhibits the measured activity by half. By % Inhibition is commonly meant the change of the read-out against control, counted positive when it falls.
